Most compounds without a hit are left out; they make up all but 29% or so of the library.
Ecoli WT expand: growth inhibitors of wild-type E. coli, primary screen, strain BW25113, expanded library, OD600; growth inhibition, % at 100 µM; actives 0.15% (n = 98,000); OD600 absorbance;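 active = growth inhibition above about 50% at one test dose, limit read from the data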;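 note: growth measured after 20 h incubation at 37 °C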
CYP2C19 inhib: blockers of cytochrome P450 2C19 activity – biochemical, luminescence, ADME assay, primary screen. CYP2C19 Supersomes, luciferin-H EGE luminescence, 30 min. P33261. AID 778, 2007. inhibition, % at 5 µM. actives 21% (n = 96,000);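 active = CYP2C19 inhibition above a set limit at 5 µM in the primary screen, cut at about 50% in these data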;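 note: plate controls were negative control wells for no effect and 2.5 mM tranylcypromine positive control for full effect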
CYP2C9 act: human CYP2C9 activators, primary screen, biochemical, luminescence; AID 1024, 2008; Cytochrome P450 2C9 (Homo sapiens), P11712; actives 1.4% (n = 96,000); recombinant CYP2C9, luciferin-H conversion; active compounds read high; factor 1 = untreated enzyme, 0 = blocked; activation factor at 5 µM;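 active = activation factor of 2 or more for CYP2C9 at a 5 µM dose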;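 note: 0 = sulfaphenazole-blocked wells and 1 = vehicle-only wells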
Target sequence (P11712 whole entry, looked up): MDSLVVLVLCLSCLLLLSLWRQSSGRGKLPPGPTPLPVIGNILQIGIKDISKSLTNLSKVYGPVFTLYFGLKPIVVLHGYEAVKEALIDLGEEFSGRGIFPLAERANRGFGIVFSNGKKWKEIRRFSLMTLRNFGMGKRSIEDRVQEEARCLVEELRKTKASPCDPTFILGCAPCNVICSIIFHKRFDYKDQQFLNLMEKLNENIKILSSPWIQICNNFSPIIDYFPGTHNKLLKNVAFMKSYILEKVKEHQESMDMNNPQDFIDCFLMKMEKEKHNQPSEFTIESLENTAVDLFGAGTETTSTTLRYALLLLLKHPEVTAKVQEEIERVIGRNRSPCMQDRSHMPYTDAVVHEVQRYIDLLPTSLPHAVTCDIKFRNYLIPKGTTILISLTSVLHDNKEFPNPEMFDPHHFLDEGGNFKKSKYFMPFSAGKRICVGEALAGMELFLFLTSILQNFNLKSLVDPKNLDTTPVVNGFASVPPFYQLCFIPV
CYP2C9 inhib: blockers of cytochrome P450 2C9 activity – biochemical, luminescence, ADME assay, primary screen. P11712. CYP2C9 Supersomes, luciferin-H conversion. inhibition, % at 5 µM. actives 20% (n = 96,000). AID 777, 2007;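 active = blocking of liver enzyme CYP2C9 beyond about 50% at 5 µM, limit read from the data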
Ecoli tolC: growth inhibitors of E. coli tolC mutant, primary screen, strain BW25113 ΔtolC::kan, 384-well. OD615. growth inhibition, % at 10 µM (by protocol). actives 2.2% (n = 65,000);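 active = growth inhibition at or above a cutoff equal to the mean over every tested compound plus 3 SD, cut at about 60% in these data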;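 note: growth measured after 20 h incubation at 37 °C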
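Test system: E. coli BW25113 ΔtolC::kan bacteria | Medium: Kanamycin-containing LB broth (50 µg/mL) | Dosing: One dose of 10 µM final | Times: 20 h incubation with compound, 37 °C | Detection: Optical density read at 615 nm | Read-out basis: Percent growth inhibition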
CYP2C19 activ: human CYP2C19 activators, primary screen, biochemical, luminescence | recombinant CYP2C19, luciferin-H EGE luminescence; active compounds read high; 0 = fully inhibited enzyme, 1 = untreated enzyme | 96,000 tested, under 10 active | activation factor at 5 µM | Cytochrome P450 2C19 (Homo sapiens), P33261 | AID 1025, 2008;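 active = activation factor of at least 2 at 5 µM in the primary screen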;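 note: 0 = wells with 2.5 mM tranylcypromine and 1 = vehicle-only wells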
* = called active by the depositor; · = not tested or not shown.

SMILES	Ecoli WT expand	CYP2C19 inhib	CYP2C9 act	CYP2C9 inhib	Ecoli tolC	CYP2C19 activ
Cc1cc2nc(C(F)(F)F)[nH]c(=O)n2n1	-24.0	-4.3	1.1	-9.9	-5.2	1
CCOC(=O)CCn1c2nc(C)cc(C)c2c(=O)n1-c1ccccc1	0.0	56.1*	0.9	7.4	-14.4	0.4
COc1cc(N2C(=O)c3ccccc3C2=O)c(Cl)cc1C(=O)OCC(=O)NCc1ccco1	-5.0	14.0	0.5	49.3	3.6	0.9
Cn1c(COc2ccccc2)nnc1SCCC(=O)Nc1ccccc1	6.0	73.9*	0.1	87.9*	0.3	0.3
Cc1cc(Br)ccc1NC(=O)CN1C(=O)CCC1=O	-2.0	11.7	0.8	17.2	·	0.9
Cc1ccc(-c2nnn(CC(=O)N(CC(=O)NCC3CCCO3)c3ccccc3)n2)o1 (stereo unspecified)	4.0	17.8	0.9	11.3	-9.9	0.8
COc1cccc(CC(=O)NCC2COc3ccccc3O2)c1OC (stereo unspecified)	0.0	64.0*	0.7	27.7	-8.1	0.4
CCCCC(=O)NN(C)c1nc(-c2ccccc2)nnc1C(F)(F)F	-2.0	77.5*	0.5	47.1	·	0.2
CC(=O)c1cccc(NC(=O)NCCS(C)=O)c1 (stereo unspecified)	9.0	-14.0	1.1	-11.1	·	1.1
Cc1cccc(N2CCN(CCNC(=O)c3cc4c(s3)CS(=O)(=O)C4)CC2)c1C	3.0	48.0	0.5	53.0*	-2.2	0.5
COC(=O)CSc1nnc(-c2ccc(S(=O)(=O)N3CCCCC3)cc2)o1	-1.0	37.6	0.4	64.3*	-20.3	0.6
Nc1cc(Cl)nc(N/N=C/c2ccccc2[N+](=O)[O-])n1	-3.0	9.7	1.1	-5.6	·	0.9
CN1CCN(C(=O)Cn2c(=O)oc3cc(S(=O)(=O)NCc4ccccc4)ccc32)CC1	-1.0	12.6	0.5	50.2*	-7.7	0.9
CC(=O)N1CCN(c2ccccc2NC(=O)COc2cc(C)ccc2C(C)C)CC1	-21.0	89.5*	0.1	94.3*	31.4	0.1
COc1ccc(-c2nnc(SCc3csc(N)n3)n2C)cc1	-2.0	7.7	0.9	12.4	-3.7	0.9
c1cc(Nc2ncnc3sccc23)cc(-c2nnc3n2CCCCC3)c1	4.0	-5.4	1.1	-5.3	0.2	1.1
Cn1c(=O)c2c(nc(CN3CCc4ccccc4C3)n2Cc2ccc(F)cc2)n(C)c1=O	·	·	·	·	31.2	·
Cc1occc1-c1nnc(SCC(=O)Nc2nc(-c3ccccc3)cs2)o1	-5.0	22.7	0.5	47.1	·	0.8
COCCNC(=O)CN1C(=O)CC(C)(C)S(=O)(=O)c2ccccc21	8.0	-12.0	1	-0.1	-21.5	1.1
Cc1nnc(-c2cnn(-c3ccccc3)c2N)n1Cc1ccncc1	0.0	38.3	0.8	17.5	·	0.6
CCCS(=O)(=O)N1CCCC(c2nc(-c3cccc(OC)c3)no2)C1 (stereo unspecified)	-3.0	80.2*	0.2	76.9*	9.8	0.2
CC1(C)CC(=O)C2=C(C1)Nc1ncnn1C2c1ccccn1 (stereo unspecified)	2.0	-1.7	1	-0.5	-12.7	1
Cc1ccccc1NC(=O)COc1nsnc1N1CCOCC1	0.0	60.2*	0.9	14.8	·	0.4
COC(=O)c1ccccc1NC(=O)CN(C)S(=O)(=O)c1ccc(OC)cc1	-6.0	72.5*	1	-3.3	-5.4	0.3
CCOC(=O)c1c(-c2cccc([N+](=O)[O-])c2)csc1NC(=O)C1CC1	-4.0	26.6	0.2	75.9*	·	0.7
O=C(COC(=O)Cc1ccc(S(=O)(=O)N2CCOCC2)s1)NCCc1ccccc1	5.0	33.1	0.4	60.2*	·	0.7
O=C1OC(c2ccc(O)cc2)(c2ccc(O)cc2)c2ccccc21	·	·	·	·	71.9*	·
CN(C(=O)c1cccnc1)c1nnc(-c2cccnc2)s1	4.0	-1.6	1	3.4	-13.6	1
